SENP6 block: SENP6 protease inhibition. Recombinant SENP6 catalytic domain, aminoluciferin luminescence. Q9GZR1. inhibition, % at 10 µM. 330,000 tested, 1.8% active;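 active = inhibition above about 50% at the single tested dose, limit read from the data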;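 note: plate controls were DMSO wells with enzyme for no effect and DMSO wells lacking enzyme for full effect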
SENP8 block-1: inhibitors of human SENP8 protease; purified SENP8, Z-RLRGG-aminoluciferin cleavage, luminescence; inhibition, % at 10 µM; 330,000 tested, 1.2% active; AID 2540; in the data active = inhibition above about 50%
SENP1 inh: blocks the human SENP1 SUMO protease catalytic domain; Q9P0U3; recombinant SENP1 catalytic domain, CyPet-SUMO1-YPet FRET cleavage; inhibition, % at 10 µM; 360,000 tested, 0.21% active; AID 624204;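 active = inhibition at least 30% at 10 µM, raw YFP signal under a set limit, fluorescence ratio 0.5 to 1.5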;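 note: 0% = enzyme with DMSO and 100% = no enzyme wells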
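Material – human SENP1 catalytic domain · Input – SENP1 enzyme, 20 pM final · Compound dosing – single concentration of 10 µM compound, 0.5% DMSO final · Timing – enzyme reaction for 50 min at room temperature, dark · Measured by – FRET fluorescence in CFP and YFP emission channels · Control set – no-enzyme wells low, DMSO-plus-enzyme wells high control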
SENP8 block-2: SENP8 (human) protease inhibition | Q96LD8 | recombinant SENP8, Nedd8 substrate fluorescence | inhibition, % at 20 µM | 360,000 tested, 0.64% active | AID 602440; in the data active = inhibition mostly above about 40%, no sharp cut-off; inactive = mostly below about 27%
SENP7 block: SENP7 protease inhibition; AID 434973; recombinant SENP7, Z-RLRGG-aminoluciferin luminescence, 40 min; 330,000 tested, 1.5% active; Q9BQF6; inhibition, % at 5 µM;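 active = inhibition above about 50% at the single test dose, limit read from the data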;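 note: plate controls were DMSO with enzyme for no effect and no enzyme buffer wells for full effect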
Target sequence (Q9BQF6 706-1050 limits assumed): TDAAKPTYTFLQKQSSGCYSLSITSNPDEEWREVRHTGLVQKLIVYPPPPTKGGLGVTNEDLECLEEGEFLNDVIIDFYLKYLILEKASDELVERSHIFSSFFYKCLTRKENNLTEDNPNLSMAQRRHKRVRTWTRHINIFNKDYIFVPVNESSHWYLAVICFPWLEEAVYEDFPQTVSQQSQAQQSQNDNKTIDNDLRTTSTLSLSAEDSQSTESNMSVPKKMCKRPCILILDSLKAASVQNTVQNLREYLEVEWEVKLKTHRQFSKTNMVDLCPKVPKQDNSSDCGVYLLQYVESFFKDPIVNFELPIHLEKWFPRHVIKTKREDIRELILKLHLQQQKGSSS
Platelet DG rel: platelet dense granule release activity; human platelet-rich plasma, SFLLRN dense granule ATP release, luminescence; inhibition, %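 (compounds screened at 7.5 µM in platelet-rich plasma)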; 300,000 tested, 0.22% active;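 active = mean replicate score, as percent of positive control, at or above 50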
SENP8 conf: human SENP8 inhibition, confirmed. Recombinant SENP8, Z-RLRGG-aminoluciferin luminescence, 60 min. inhibition, % at 12.5 µM. 6,200 tested, 40% active. shares compounds with SENP7 block. AID 488912;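 active = mean inhibition across replicates above about 50%, limit read from the data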
SENP6 conf: human SENP6 inhibition, confirmed; shares compounds with SENP7 block; recombinant SENP6, Z-RLRGG-aminoluciferin luminescence; inhibition, % at 12.5 µM; 6,200 tested, 58% active; AID 488915
SENP7 confirm: human SENP7 inhibition, confirmed; inhibition, % at 12.5 µM; shares compounds with SENP7 block; 6,200 tested, 69% active; recombinant SENP7, Z-RLRGG-aminoluciferin luminescence, 40 min
Casp3 SENP sel: inhibits human caspase-3 in SENP selectivity test; shares compounds with SENP7 block; purified caspase-3, Z-DEVD-aminoluciferin luminescence, 60 min; inhibition, % at 12.5 µM; 6,200 tested, 60% active;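 active = mean inhibition above about 50%, limit read from the data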;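 note: plate controls were enzyme with DMSO for no effect and wells without caspase-3 for full effect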
SENP luc ctr: counter-screen for SENP inhibitors: luminescence interference | shares compounds with SENP7 block | Pre-incubated SENP8/Z-RLRGG-aminoluciferin, luciferase luminescence interference | inhibition, % at 12.5 µM | 6,200 tested, 39% active;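 active = mean inhibition above about 50% when retested at one dose, limit read from the data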;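 note: plate controls were DMSO wells with completed reaction for no effect and substrate without enzyme for full effect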
* marks the source's active call; other numbers are inactive results. A selection: hits, their analogues and other compounds. The true share with any hit is near 2.6%.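 Rule for the calls, unless noted: active = mean inhibition above about 50% in the one-dose retest (limit read from the data); inactive = the rest.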

What do the screens show for `O=c1[nH]c2ccccc2c2ccccc12`?
SENP6 block: -19; SENP8 block-1: -8; SENP1 inh: -1; SENP8 block-2: -29; SENP7 block: 6; Platelet DG rel: 1

Results for COc1ccc2c(=O)c(-c3ccc4c(c3)OCO4)coc2c1 ?
SENP6 block: 88*; SENP8 block-1: 84*; SENP1 inh: 2; SENP8 block-2: 15; SENP7 block: 96*; Platelet DG rel: 7; SENP8 conf: 56*; SENP6 conf: 87*; SENP7 confirm: 64*; Casp3 SENP sel: 77*; SENP luc ctr: 16

What do the screens show for `Cn1c(=N)n(CC(=O)c2ccc(Br)cc2)c2ccccc21`?
SENP6 block: 31; SENP8 block-1: 1; SENP1 inh: 2; SENP8 block-2: 14; SENP7 block: -5; Platelet DG rel: -2

Results for Fc1ccc2c(Cl)c(-c3nnc(-c4cccs4)o3)sc2c1 ?
SENP6 block: 6; SENP8 block-1: -10; SENP1 inh: 1; SENP8 block-2: -332; SENP7 block: 69*; Platelet DG rel: -3; SENP8 conf: 2; SENP6 conf: 8; SENP7 confirm: 25; Casp3 SENP sel: 14; SENP luc ctr: 3

How did COc1ccc(C2NN=C(c3ccc(C)cc3)S2)cc1OC (stereo not given) do in these assays?
SENP6 block: 93*; SENP8 block-1: 92*; SENP1 inh: 2; SENP8 block-2: -394; SENP7 block: 94*; Platelet DG rel: 19; SENP8 conf: 10; SENP6 conf: 22; SENP7 confirm: 26; Casp3 SENP sel: 26; SENP luc ctr: 11

What do the screens show for `Fc1c(F)c(F)c(CSc2nc3ccccc3[nH]2)c(F)c1F`?
SENP6 block: -2; SENP8 block-1: -5; SENP1 inh: 1; SENP8 block-2: 26; SENP7 block: 4; Platelet DG rel: -5

How did NC(=O)c1ccc(NC(=O)Nc2ccc3c(c2)OCO3)cc1 do in these assays?
SENP6 block: -2; SENP8 block-1: -9; SENP1 inh: 0; SENP8 block-2: 0; SENP7 block: -4; Platelet DG rel: 18

What do the screens show for `Cc1ccc(S(=O)(=O)N2CCN(C(=O)CN3CCc4ccccc4C3)CC2)cc1`?
SENP6 block: -13; SENP8 block-1: 11; SENP1 inh: 2; SENP8 block-2: 17; SENP7 block: 3; Platelet DG rel: 4

How did Cc1nc2ccc([N+](=O)[O-])cc2[nH]1 do in these assays?
SENP6 block: -13; SENP8 block-1: 1; SENP1 inh: 0; SENP8 block-2: -6; SENP7 block: 3; Platelet DG rel: -8

Results for Cc1ccc2c(c1)c(N=Nc1ccc([N+](=O)[O-])cc1)c(O)n2C ?
SENP6 block: -27; SENP8 block-1: -8; SENP1 inh: 9; SENP8 block-2: 17; SENP7 block: -5; Platelet DG rel: -5

How did Nc1nc(-c2ccc3ccccc3c2)cs1 do in these assays?
SENP6 block: 33; SENP8 block-1: 69*; SENP1 inh: 1; SENP8 block-2: -255; SENP7 block: 74*; Platelet DG rel: 8; SENP8 conf: 0; SENP6 conf: 83*; SENP7 confirm: 97*; Casp3 SENP sel: 64*; SENP luc ctr: 84*

What do the screens show for `CCNC(=O)COc1ccc(-c2ccccc2)cc1`?
SENP6 block: -19; SENP8 block-1: -19; SENP1 inh: 1; SENP8 block-2: 31; SENP7 block: -4; Platelet DG rel: 1

High-throughput results: PubChem BioAssay, several laboratories
